The values that follow come from ChEMBL document CHEMBL4513216, “Probing the Open Global Health Chemical Diversity Library for Multistage-Active Starting Points for Next-Generation Antimalarials” (ACS Infect Dis, 2020).

The data set is described as follows: Toxicity liver stage against HepG2, at 10uM. The note with it: human, HepG2-A16-CD81EGFP cells; read-out: INHIBITION
More on the design: test concentration 10 uM, cell line HepG2-A16-CD81EGFP. In kind it is cell-based. In short, it runs like this:
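Uninfected HepG2-A16-CD81EGFP cells, 3 × 10^3 per well, 1536-well, plated on prespotted compound at 10 μM final, parasite-free screening media added to match infected plates; puromycin 10 μM positive, DMSO 0.5% negative; run in parallel with 48 h PbLuc assay at 37 °C, 5% CO2; viability by CellTiter-Glo luminescence, normalized to controls.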
For `Cc1cc(NCc2ccc(N3CCNC(=O)C3)cc2)nc(C)n1`, the cytotoxicity at 10 µM is -4.99%.

Regarding `CC[C@H](C)[C@H](NC(=O)c1ccc(-n2cnnn2)cc1)C(=O)OC`, the cytotoxicity at 10 µM stood at 9.09%.

In the case of `Cc1cnc2n(c1=O)C(CC(=O)NCc1ccc(Cl)cc1)CS2` (stereo unspecified), the cytotoxicity at 10 µM is -5.55%.

For the compound `O=C(c1ccco1)N(CC(F)(F)F)C1CCOCC1`, the cytotoxicity at 10 µM was -12.3%.

In the case of `Cn1cc(-c2nc(C3CCN(CC4CC4)CC3)cc3c2ncn3C)cn1`, the cytotoxicity at 10 µM was -1.86%.

Consider `CS(=O)(=O)N1CCO[C@@H]2CN(Cc3ccc(F)cc3)C[C@@H]2C1`, for which the cytotoxicity at 10 µM came out at 4.74%.

Consider `O=C(CCO)N1CC2(CCN(c3ccccc3)C2)C1`, for which the cytotoxicity at 10 µM worked out at 8.76%.

On to `CN(C)C[C@H]1OC[C@@H]2CCN(C(=O)NCc3cccc(F)c3)C[C@@H]21`, for which the cytotoxicity at 10 µM was found to be 6.98%.

For the compound `CS(=O)(=O)N1CCCCC12CCN(C(=O)c1ccccc1)C2` (stereo unspecified), the cytotoxicity at 10 µM was -148%.

In the case of `NC(=O)N1Cc2nccn2CC(Cn2ncccc2=O)C1` (stereo unspecified), the cytotoxicity at 10 µM worked out at 3.19%.

On to `Cc1noc([C@@]23CCO[C@@H]2CCN(C(=O)c2cc(C)on2)C3)n1`, for which the cytotoxicity at 10 µM is 10.9%.

`COCc1ncn2c1CN(S(=O)(=O)c1cccc(OC)c1)CC2`: the cytotoxicity at 10 µM stood at 3.47%.

For `O=C(Cc1ccsc1)N1C[C@@H]2C[C@@H](c3nnc(C4CC4)o3)O[C@@H]2C1`, the cytotoxicity at 10 µM is -142%.

As to `N#Cc1cn[nH]c1NCc1cc(Cl)cc(Cl)c1O`, the cytotoxicity at 10 µM was found to be 19.1%.

In the case of `Nc1nnc(Cn2nnc(-c3ccccc3F)n2)s1`, the cytotoxicity at 10 µM came to 3.09%.

Take `Cc1ccc(Nc2nccc(C3CN(C(C)C)C3)n2)nc1`: the cytotoxicity at 10 µM is -26.2%.

On to `CN1CCCC[C@@H]2[C@H]1[C@@H](c1ccccc1)CCN2S(=O)(=O)N1CCCC1`, for which the cytotoxicity at 10 µM is -1.03%.

Consider `CC(C)C(=O)N1CCC(n2nc(-c3ccco3)ccc2=O)CC1`, for which the cytotoxicity at 10 µM was -2.44%.

For the compound `Cc1nc2cc(C3CCN(Cc4ccccc4F)C3)nn2c(O)c1C` (stereo unspecified), the cytotoxicity at 10 µM came to 5.52%.

On to `CC(C)(C)NC(=O)Cn1c(=O)n(Cc2ccco2)c2ncccc21`, for which the cytotoxicity at 10 µM is -6%.

`CC(C)(C)n1ncc(NCc2ccccc2)c(Cl)c1=O`: the cytotoxicity at 10 µM was 55.8%.

For the compound `Cn1cnc2c1CCN(c1ccnc(-c3ccccc3)n1)C2`, the cytotoxicity at 10 µM turned out to be 7.51%.

With `CN1CCC(N(Cc2ccco2)S(=O)(=O)c2ccc(Br)cc2Cl)CC1`, the cytotoxicity at 10 µM was -12.8%.

Consider `Cc1ccnc(NC(=O)C2CCCO2)c1` (stereo unspecified), for which the cytotoxicity at 10 µM was -11.3%.

On to `CC(=O)N1CCc2ccccc2C1CC(=O)NCc1nnc(C)o1` (stereo unspecified), for which the cytotoxicity at 10 µM amounted to 5.8%.

`COC(=O)CN(C(=O)c1cc(C)c(F)cc1F)c1cccc(C)n1`: the cytotoxicity at 10 µM came out at 6.9%.

On to `CC(=O)c1cccc(NC(=O)N(CC(F)F)C2CC2)c1`, for which the cytotoxicity at 10 µM is 2.08%.

As to `COC(=O)CC1CCCCN1CC(=O)Nc1ccc(F)cc1Cl` (stereo unspecified), the cytotoxicity at 10 µM came out at 14%.

Turning to `CCc1ccc(C(=O)NC2CCN(c3ccn(C)n3)C2)o1` (stereo unspecified), the cytotoxicity at 10 µM was -0.577%.

In the case of `CCOC1CCN(C(=O)NCc2ccc(CN3CCOCC3)cc2)CC1`, the cytotoxicity at 10 µM turned out to be 7.31%.

With `Cc1ccc(C(C)(C)CNC(=O)NC(C)Cn2cncn2)cc1` (stereo unspecified), the cytotoxicity at 10 µM came to 3.09%.

As for `CCS(=O)(=O)Cc1nnnn1-c1ccccc1`, the cytotoxicity at 10 µM turned out to be 2.7%.

As for `COCc1cc(N(C)Cc2cnccn2)nc(C(C)(C)C)n1`, the cytotoxicity at 10 µM came to 8.24%.

Consider `CCc1nc(C2NC3(CCCC3)C(=O)N2CC2CC2)cs1` (stereo unspecified), for which the cytotoxicity at 10 µM is -1.09%.

On to `C=C(C)CN1CCCC1c1nc(Cc2ccc(F)cc2)no1` (stereo unspecified), for which the cytotoxicity at 10 µM was -4.9%.

Take `CCc1noc(C(C)N2CCN(c3ncnc4sccc34)CC2)n1` (stereo unspecified): the cytotoxicity at 10 µM came out at 56.3%.

Regarding `CC(NC(=O)c1cccs1)(C(N)=O)c1cccc(C(F)(F)F)c1` (stereo unspecified), the cytotoxicity at 10 µM was -3.42%.

For the compound `CN(Cc1ccco1)C(=O)CN1CCCC1c1cccs1` (stereo unspecified), the cytotoxicity at 10 µM was -3.62%.

With `CCc1noc(CS(=O)(=O)Cc2ccccc2C)n1`, the cytotoxicity at 10 µM worked out at 16.8%.

On to `COC1CCN(C(=O)C2CC(=O)N(c3ccccc3Br)C2)CC1` (stereo unspecified), for which the cytotoxicity at 10 µM is -3.57%.

Take `Cc1nc(C)c(C(=O)NCC(c2ccccc2Cl)N2CCOCC2)s1` (stereo unspecified): the cytotoxicity at 10 µM was 1.4%.

As to `O=C(CCCn1cncn1)NC1(c2ccc(Cl)cc2)CCC1`, the cytotoxicity at 10 µM amounted to 6.66%.

For `CN(C)C(=O)c1cc(S(=O)(=O)N2CCCC2Cn2ccnc2)cn1C` (stereo unspecified), the cytotoxicity at 10 µM is 12.2%.

Turning to `Cc1ccc(C(N)c2cccs2)cc1` (stereo unspecified), the cytotoxicity at 10 µM was -0.367%.

Consider `CCS(=O)(=O)NCC(=O)N1CC2(CCCC2)c2c(F)cccc21`, for which the cytotoxicity at 10 µM is 1.56%.

Take `CCN(CC(=O)NC)C(=O)Cc1csc(C(C)C)n1`: the cytotoxicity at 10 µM is -3.61%.

For `COc1ncc(Cl)c(NCc2ccc([S+](C)[O-])cc2)n1` (stereo unspecified), the cytotoxicity at 10 µM was -4.18%.

On to `CCn1nc(C)c(S(=O)(=O)Nc2cccc(C(=O)O)c2C)c1C`, for which the cytotoxicity at 10 µM is -0.731%.

In the case of `CC(NCc1ccccc1O)c1ccc(-n2ccnc2)cc1` (stereo unspecified), the cytotoxicity at 10 µM was -46.9%.

For `CCCNC(=O)CN1CCOC(CC)C1` (stereo unspecified), the cytotoxicity at 10 µM stood at 2.98%.

For the compound `CC(=O)c1ccc(NC(=O)NCc2cccc(N(C)C)n2)cc1C`, the cytotoxicity at 10 µM came to 6.45%.

For the compound `CC(C)c1cc(C(=O)NCC2(C(N)=O)CCOCC2)nn1C(C)(C)C`, the cytotoxicity at 10 µM is 10.3%.

For the compound `CC(C)c1nsc(N2CCCOCC2)n1`, the cytotoxicity at 10 µM is -7.86%.

With `COc1cccc(CN(C)C(=O)c2ccc(NC(C)=O)s2)c1OC`, the cytotoxicity at 10 µM was found to be 0.23%.

Take `CCC(C)CS(=O)(=O)NC(=O)C1CCC1` (stereo unspecified): the cytotoxicity at 10 µM is -7.88%.

Regarding `Fc1ccc(OCCNC2CCN(Cc3ccncc3)CC2)c(F)c1`, the cytotoxicity at 10 µM is -11.1%.

Regarding `Cn1c(CCN2CCN(c3ccc(O)cc3)CC2)nc2ccccc21`, the cytotoxicity at 10 µM was -37.5%.

On to `Cc1cc(NCCCNS(C)(=O)=O)nc2ccccc12`, for which the cytotoxicity at 10 µM is -4.69%.

With `COc1ccc(Oc2cc(CN)ccn2)cc1`, the cytotoxicity at 10 µM turned out to be 3.98%.

For `CCC(O)CN(C)Cc1nnc2ccccn12` (stereo unspecified), the cytotoxicity at 10 µM is -26.7%.

Regarding `CCS(=O)(=O)N(C)C1CCN(C(=O)c2cccc(Cl)c2)CC1`, the cytotoxicity at 10 µM is -13.7%.

Turning to `c1cnn(CC2CN(c3ncnc4ccsc34)CCO2)c1` (stereo unspecified), the cytotoxicity at 10 µM came to 38.7%.

`Cn1ccnc1CN1CCC2(CC1)COCCN(c1ncccn1)C2`: the cytotoxicity at 10 µM stood at 11.3%.

With `CCO[C@H]1CC[C@H]2[C@@H]1OCCN2C(=O)COc1ccccc1`, the cytotoxicity at 10 µM is -88.5%.

For `O=C(CC1CC1)N1CCC2(COCc3cnc(N4CCOCC4)nc32)C1` (stereo unspecified), the cytotoxicity at 10 µM was -82.1%.

Consider `O=C(c1cscn1)N1C[C@H]2CN(Cc3nccs3)C[C@H]2C1`, for which the cytotoxicity at 10 µM is -65.4%.

With `Cc1ccc(C(=O)N2C[C@H]3CCC[C@@]3(COCC3CCOCC3)C2)o1`, the cytotoxicity at 10 µM is -66.3%.

For `CC[C@H](C)[C@H](N)C(=O)N1CC(=O)c2sc(NCc3ccccc3)nc2C1`, the cytotoxicity at 10 µM is -9.58%.

For the compound `CCCc1cc(CNC2CCN(c3cc(C(C)C)nc(C)n3)CC2)on1`, the cytotoxicity at 10 µM was -13.6%.

`CCc1cc(N2CCC(NCCSc3nnnn3C)CC2)nc(C)n1`: the cytotoxicity at 10 µM was -15.2%.

Regarding `COc1cc(F)ccc1-c1cnc(N)cn1`, the cytotoxicity at 10 µM was -11.4%.

As to `O=C(NCCn1ccnc1-c1cc2n(n1)CCNC2)c1ccncc1`, the cytotoxicity at 10 µM is -2.66%.

Consider `CCNc1ncc(C(=O)NCc2csc(-c3ncccn3)n2)cn1`, for which the cytotoxicity at 10 µM is 6.59%.

On to `Cc1nnc(-c2cccc(N3CCC(NC(C)CC(C)C)CC3)c2)s1` (stereo unspecified), for which the cytotoxicity at 10 µM was 0.363%.

For the compound `CCC[C@H]1CN(CCS(C)(=O)=O)C[C@@H]1NC(=O)c1ccn(C)n1`, the cytotoxicity at 10 µM worked out at 5.83%.

Turning to `CCc1ccc(C2CC(=O)Nc3cc(OC)c(NS(C)(=O)=O)cc32)o1` (stereo unspecified), the cytotoxicity at 10 µM came out at 3.25%.

As for `CCc1cccc(OC2CN(C(=O)[C@@H](N)[C@@H](C)O)C2)c1`, the cytotoxicity at 10 µM was -3.92%.

On to `CN1CCCC2(CCN(Cc3cncn3C3CCCCC3)C2)C1=O` (stereo unspecified), for which the cytotoxicity at 10 µM was -5.96%.

As to `O=C(NCCN1CCOCC1)c1ccc(-c2ccc(F)cc2)nc1O`, the cytotoxicity at 10 µM was found to be 2.25%.

As to `CC(=O)N1CCc2c(nc(N(C)C)nc2NCc2cccs2)C1`, the cytotoxicity at 10 µM is -50.6%.

For the compound `CCOC(=O)c1sc2ccsc2c1CNC(=O)CCOC`, the cytotoxicity at 10 µM is -16.7%.

In the case of `CCc1noc(C(C)N2CCN(Cc3noc(C)n3)CC2)n1` (stereo unspecified), the cytotoxicity at 10 µM is -4.48%.

As to `Cc1cnn(CC2CCCN2CCc2nc3ccccc3c(=O)[nH]2)c1` (stereo unspecified), the cytotoxicity at 10 µM was -5.79%.

With `CC(C)(C)c1nc(CN2CCCC(Cn3cncn3)C2)cs1` (stereo unspecified), the cytotoxicity at 10 µM is -4.54%.

Turning to `COc1cc(C)c(S(=O)(=O)NCc2cccnc2N(C)C)c(C)c1`, the cytotoxicity at 10 µM stood at 12.2%.

As to `Cc1nccn1CCCn1cncc1-c1ccc2c(c1)CC(C)N2C` (stereo unspecified), the cytotoxicity at 10 µM was found to be 0.94%.

Regarding `CN1CCC2(COCCN(Cc3ccc4c(c3)OCO4)C2)C1` (stereo unspecified), the cytotoxicity at 10 µM was -2.05%.

`O=S(=O)(c1ccccc1)N1CCC2(CCCN2Cc2cccc(Cl)c2)C1` (stereo unspecified): the cytotoxicity at 10 µM was -130%.

For `O=C(C1CCC2(CCN(Cc3cccnc3)CC2)CO1)N1CCCC1` (stereo unspecified), the cytotoxicity at 10 µM is -108%.

Regarding `O=C(NCc1cncc2c1CCN(C1CCOCC1)C2)c1ccco1`, the cytotoxicity at 10 µM was -0.758%.

As to `CC(C)n1nc(CN(C)C)c2c1CN(C(=O)CC1CC1)CC2`, the cytotoxicity at 10 µM was -6.72%.

Turning to `O=C([C@H]1CN(Cc2ccccc2F)C[C@H]2OCC[C@@H]12)N1CCCO1`, the cytotoxicity at 10 µM came out at 13%.

With `c1cnc(N2CCO[C@H]3CN(CC4CCC4)C[C@H]32)cn1`, the cytotoxicity at 10 µM is -102%.

Take `c1cncc(N2CCO[C@H]3CN(CC4CCOC4)C[C@H]32)c1` (stereo partly specified): the cytotoxicity at 10 µM is -95.7%.

For `Cc1cc(CN2C[C@@H]3CC[C@H]2CN(Cc2[nH]cnc2C)C3)on1`, the cytotoxicity at 10 µM was -2.34%.

On to `CCc1ncc(C(=O)N2CC[C@H]3CC[C@@H](C2)N3C)cn1`, for which the cytotoxicity at 10 µM is -7.09%.
